Compound activity deposited in PubChem BioAssay by The Scripps Research Institute Molecular Screening Center.
PfM18AAP inh: PfM18AAP inhibitors, malaria aminopeptidase, primary screen, biochemical, QFRET, recombinant enzyme; M18 aspartyl aminopeptidase (Plasmodium falciparum 3D7); H-Glu-NHMec fluorogenic cleavage; inhibition, % at 7.35 µM; 290,000 compounds, 1.2% hits;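 active = inhibition above the campaign mean inhibition over all tested compounds plus 3 SD, cut at about 28% in these data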
HGIII-sPLA2 inh: human group III sPLA2 inhibitors, primary screen, biochemical, QFRET, BODIPY PC-A2 liposome substrate. Group 3 secretory phospholipase A2 (Homo sapiens), Q9NZ20. QFRET BODIPY PC-A2 liposome hydrolysis, fluorescence. inhibition, % at 12.2 µM. 370,000 compounds, 0.56% hits. AID 743126, 2013;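 active = inhibition above mean plus 3 SD of compounds lying within the high and low control bounds, cut at about 19% in these data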
Target sequence (Q9NZ20 whole entry, looked up): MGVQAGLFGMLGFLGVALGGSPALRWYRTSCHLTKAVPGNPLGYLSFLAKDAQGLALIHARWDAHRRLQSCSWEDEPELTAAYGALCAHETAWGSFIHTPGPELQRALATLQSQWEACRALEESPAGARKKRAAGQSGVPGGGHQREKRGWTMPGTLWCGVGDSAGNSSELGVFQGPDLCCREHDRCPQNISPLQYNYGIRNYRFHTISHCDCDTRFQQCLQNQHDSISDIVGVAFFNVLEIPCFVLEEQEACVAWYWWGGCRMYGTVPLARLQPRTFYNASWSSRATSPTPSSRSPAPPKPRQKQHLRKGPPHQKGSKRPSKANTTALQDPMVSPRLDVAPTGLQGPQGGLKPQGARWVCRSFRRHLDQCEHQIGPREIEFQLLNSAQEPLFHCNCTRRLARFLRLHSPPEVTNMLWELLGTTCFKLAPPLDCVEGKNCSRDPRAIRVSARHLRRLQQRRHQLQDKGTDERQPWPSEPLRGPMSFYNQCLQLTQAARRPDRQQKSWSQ
VIM-2 inhibitor: VIM-2 metallo-beta-lactamase inhibitors, primary screen, biochemical, epi-absorbance readout, Pseudomonas aeruginosa enzyme; purified VIM-2, nitrocefin hydrolysis, epi-absorbance fluorescence; inhibition, % at 5.6 µM; 290,000 compounds, 0.89% hits;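 active = inhibition above the mean of all tested compounds plus 3 SD, cutoff set per screening run, cut at about 7.5% in these data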;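 also: red hydrolysis product quenches plate fluorescence so inhibitors raise well fluorescence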
IMP-1 inh: IMP-1 metallo-beta-lactamase inhibitors, primary screen, biochemical, epi-absorbance readout, Pseudomonas aeruginosa enzyme. metallo-beta-lactamase IMP-1 (Pseudomonas aeruginosa). purified IMP-1, nitrocefin hydrolysis, epi-absorbance fluorescence. inhibition, % at 5.6 µM. 290,000 compounds, 0.45% hits. AID 1556, 2009;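 active = inhibition above the mean plus 3 SD of all compounds in the same screening run, cut at about 4.5% in these data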
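System: purified IMP-1 / Input: IMP-1 dispensed at 0.2 nM / Medium: 50 mM HEPES pH 7.1, 50 µM ZnSO4, 0.05% Brij 35 / Timing: 15 min enzyme–compound preincubation, then 25 min nitrocefin reaction, 25 °C / Technique: plate fluorescence quenching by hydrolysis product, ex 480/em 530 nm / Repeats: singlicate testing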
Each line names hits and unclear results; the compound was inactive in the other large screens. Hits are enriched below; roughly 2.4% of the tested compounds scored in any of these assays.

COC(=O)CSc1nc2nc(-c3cccs3)cc(C(F)(F)F)c2c(=O)[nH]1	VIM-2 inhibitor 11.9
COc1cc(COc2ccc3c(C)c(CCC(=O)O)c(=O)oc3c2)cc(OC)c1OC	none
CSc1nnc(-c2cc[n+](C)cc2)n1CCO	IMP-1 inh 4.9
COc1ccc(C[N+]2=C(N)NC3=C(C)Cn4c(=O)n(-c5ccccc5)c(=O)n4C3C2)c(OC)c1 (stereo not given)	none (no result: PfM18AAP inh, VIM-2 inhibitor, IMP-1 inh)
Cc1sccc1C1C(C#N)=C(N)SC(N)=C1C#N	none (no result: HGIII-sPLA2 inh)
O=Cc1coc2c(ccc3ccccc32)c1=O	IMP-1 inh 32 (no result: HGIII-sPLA2 inh)
COc1ccc([C@H]2OC(=O)C[C@@H]2C(=O)N2CCN(c3ccccc3F)CC2)cc1OC	none (no result: PfM18AAP inh, VIM-2 inhibitor, IMP-1 inh)
COc1ccc(S(=O)(=O)NCC2CCCO2)c(Cl)c1Cl (stereo not given)	IMP-1 inh 9.2
O=C1C2C(C(=O)N1/N=C/c1cc(Br)cc([N+](=O)[O-])c1O)C1C=CC2C12CC2 (stereo not given)	IMP-1 inh 7.0
CN(C)c1ccc(C(=S)N2CCCCCC2)cc1	IMP-1 inh 5.5
N=c1c(-c2nc3ccccc3[nH]2)cc(C(=O)c2ccco2)nn1-c1ccccc1	HGIII-sPLA2 inh 24.5
C=CCn1c2ccccc2c2nnc(SCC(=O)O)nc21	none
O=C(Nc1ccc(Br)cc1)c1cc(-c2cccs2)on1	IMP-1 inh 11
O=C(CN1CCN(c2ccc(O)cc2)CC1)Nc1cc([N+](=O)[O-])ccc1Cl	PfM18AAP inh 33
O=C(NCc1cccs1)C1CCCN(S(=O)(=O)c2ccccc2)C1 (stereo not given)	none (no result: PfM18AAP inh, VIM-2 inhibitor, IMP-1 inh)
CCOC(=O)NC1(Nc2ccc(Cl)cn2)Oc2ccccc2O1	PfM18AAP inh 56.7 (no result: HGIII-sPLA2 inh)
C=C1[C@@H]2CC[C@H]3[C@]4(C)[C@@H](O)CC[C@@](C)(C(=O)OC)[C@H]4C[C@H](O)[C@]3(C2)[C@H]1O	none (no result: PfM18AAP inh, VIM-2 inhibitor, IMP-1 inh)
CCCCN(C)CCNC(=O)c1cc2c(-c3cccc(OC)c3)nn(C)c2s1	VIM-2 inhibitor 10.2
CCN(CC)C(=O)O[C@H]1CC[C@@]23CCCN2C(=O)CCC[C@H]3C1	none (no result: PfM18AAP inh, VIM-2 inhibitor, IMP-1 inh)
O=[N+]([O-])c1ccc2nc(CNc3nc(N4CCOCC4)nc4c3ncn4-c3ccsc3)[nH]c2c1	none (no result: PfM18AAP inh, VIM-2 inhibitor, IMP-1 inh)
Oc1ccc2ccccc2c1C=Nn1c(-c2n[nH]c3c2CCC3)n[nH]c1=S	none (no result: PfM18AAP inh, VIM-2 inhibitor, IMP-1 inh)
Cc1c(OC(C)C(=O)NCCCN2CCCC2=O)ccc2c3c(c(=O)oc12)CCCC3 (stereo not given)	VIM-2 inhibitor 10
O=c1c2ccccc2oc2ccc(NCCCN3CCOCC3)cc12	VIM-2 inhibitor 9.8
CN1C(=S)NC(C)(C)CC1(C)c1ccc(O)cc1O (stereo not given)	VIM-2 inhibitor 8.3
Cc1ccc2cc(CN(CCCN(C)C)C(=S)NCc3ccccc3)c(=O)[nH]c2c1C	VIM-2 inhibitor 9.8
Cc1ccc(COc2ccccc2C(=S)N2CCCC2)cc1	PfM18AAP inh 28.2
CC(C)(C)C(=O)NC(=S)Nc1ccc(Cc2ccncc2)cc1	IMP-1 inh 7.7
O=C(CSc1nnc(NC(=O)c2ccccc2)s1)NCC1CCCO1 (stereo not given)	VIM-2 inhibitor 10.6
CCCCCC(=O)NNC(=S)NC(=O)c1ccc([N+](=O)[O-])cc1	PfM18AAP inh 31
O=c1c2ccccc2nc(N/N=C/c2c(O)ccc3ccccc23)n1O	PfM18AAP inh 30
CCc1ccc(S(=O)(=O)Nc2cc(SCC(=O)O)c(O)c3ccccc23)cc1	none
Cc1ccc(NC(=S)c2nc3ccccc3[nH]2)cc1	none
Cc1ccc(N=Cc2cc(Cc3ccccc3Cl)cc([N+](=O)[O-])c2O)c(O)c1	IMP-1 inh 6.3 (no result: HGIII-sPLA2 inh)
CSCCCNC(=O)CN1C(=O)C2CCCCN2C(=O)c2ccccc21 (stereo not given)	none (no result: PfM18AAP inh, VIM-2 inhibitor, IMP-1 inh)
Cc1cc(=O)oc2cc(OC(C)C(=O)NC3CCN(Cc4ccccc4)CC3)ccc12 (stereo not given)	none
C#CCN1C(=O)S/C(=C\c2ccc(-c3ccc(Cl)c(C(=O)O)c3)o2)C1=O	VIM-2 inhibitor 9.3
Cc1ncc([N+](=O)[O-])n1CCOC(=O)Nc1ccc([N+](=O)[O-])cc1	none
O=C(NCc1ccccc1)OCCCN1C(=O)CCC12CCCCC2	none (no result: PfM18AAP inh, VIM-2 inhibitor, IMP-1 inh)
S=C(Nc1ccc(N2CCOCC2)cc1)Nc1ccc2snnc2c1	PfM18AAP inh 30
CCOC(=O)[C@]12CCCC=C1N(CCCOC)C(=O)[C@@H]2CC(=O)NCc1cccs1	none (no result: PfM18AAP inh, VIM-2 inhibitor, IMP-1 inh)
Cc1occc1-c1nnc(SCC(=O)Nc2ccncc2)n1-c1ccccc1	none (no result: PfM18AAP inh, VIM-2 inhibitor, IMP-1 inh)
COC(CN1C(=O)C(=O)/C(=C(/O)c2ccccc2)C1c1ccccn1)OC (stereo not given)	VIM-2 inhibitor 9.6
CC(=O)c1cc(-c2ccc3c(c2)OCO3)c(=O)n2c1CCC2	none (no result: PfM18AAP inh, VIM-2 inhibitor, IMP-1 inh)
Cc1ccc(NC(=S)c2nc3ccccc3[nH]2)c(C)c1	HGIII-sPLA2 inh 31.2
